Screening data (PubChem BioAssay)
Hits are enriched below; roughly 4.9% of the tested compounds scored in any of these assays.
STAT3 inh-1 = inhibitors of IL-6 induced STAT3 signaling; U3A cells, IL-6 STAT3-luciferase reporter, luminescence; host cell line lacks STAT1; inhibition, % at 5.5 µM; actives 0.89% (n = 190,000);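 active = inhibition above the mean inhibition across all screened compounds plus 3 SD, cut at about 44% in these data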
FLuc inh counter = inhibits firefly luciferase, flagging false hits in luciferase inhibition screens; P08659; ATPLite firefly luciferase biochemical luminescence, 10 min; inhibition, % at 10 µM; actives 1.5% (n = 200,000); AID 1006;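 active = inhibition above about 50% when tested at 10 µM, limit read from the data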
Target sequence (P08659 whole entry, looked up): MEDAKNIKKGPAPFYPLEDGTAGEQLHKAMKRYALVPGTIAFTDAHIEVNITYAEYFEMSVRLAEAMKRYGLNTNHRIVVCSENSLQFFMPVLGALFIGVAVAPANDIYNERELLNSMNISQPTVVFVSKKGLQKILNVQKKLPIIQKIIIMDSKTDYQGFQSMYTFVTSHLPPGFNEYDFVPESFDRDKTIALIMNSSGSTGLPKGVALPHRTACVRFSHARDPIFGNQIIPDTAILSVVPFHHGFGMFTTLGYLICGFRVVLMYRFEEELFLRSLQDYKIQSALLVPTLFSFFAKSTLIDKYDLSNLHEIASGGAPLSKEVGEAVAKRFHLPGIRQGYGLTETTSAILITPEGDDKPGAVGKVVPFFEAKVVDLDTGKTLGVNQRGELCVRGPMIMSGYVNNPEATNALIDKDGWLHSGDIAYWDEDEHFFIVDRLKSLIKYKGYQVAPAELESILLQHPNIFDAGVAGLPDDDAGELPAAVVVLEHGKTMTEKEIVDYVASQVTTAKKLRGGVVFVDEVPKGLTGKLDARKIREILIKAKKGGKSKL
STAT1 activator = STAT1 signaling activation; activation (% of control), % at 5.5 µM; NIH 3T3 STAT1-luciferase reporter, IFN-gamma, luminescence; 100% = IFN-gamma alone, no compound; actives 2.6% (n = 200,000); AID 932;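 active = activation above the screen-wide mean activation plus 3 SD, cut at about 130% in these data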
STAT3 activator = increases IL-6 driven STAT3 reporter signal; U3A cells, IL-6 STAT3-luciferase reporter, luminescence; 100% = signal with IL-6 EC80 alone; actives 0.91% (n = 190,000); AID 871; activation (% of control), % at 5.6 µM;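 active = activation above the screen-wide mean of compound activation plus 3 SD, cut at about 130% in these data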
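System – human U3A cells carrying STAT3-luciferase construct · Probe or stimulus – Interleukin-6, 33 ng/mL · Schedule – compound 1 h, then IL-6 6 h at 37 °C · Signal – luminescence from STAT3-driven luciferase reporter · Evaluation – percent of IL-6-only median luminescence · Benchmarks – IL-6-only high control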
STAT1 blocker = STAT1 signaling inhibition; NIH 3T3 STAT1-luciferase reporter, IFN-gamma, luminescence; inhibition, % at 5.5 µM; actives 0.35% (n = 200,000); AID 920;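 active = inhibition above a set limit, the mean inhibition across all tested compounds plus 3 SD, cut at about 34% in these data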
FLuc act counter = firefly luciferase counter-screen for stimulation assays; P08659; ATPlite luciferase biochemical, luminescence, 10 min; 0 = ATP-free wells, 1 = DMSO control; activation factor at 10 µM; 200,000 tested, under 10 active;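 active = luciferase activation factor, scaled between plate controls, of at least 2 with compound at 10 µM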
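System: Luciferase/luciferin detection reagent, cell-free biochemical luciferase assay | Medium: PBS buffer for ATP | Dosing: Test compounds dosed from 2 mM stocks in 100% DMSO | Timing: 10 min at ambient temperature | Signal: Luminescence measurement of luciferase light output | Evaluation: Luciferase activation, seen as luminescence increase over controls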
STAT3 inh-2 = confirmation of STAT3 signaling inhibitors; inhibition, % at 5.7 µM; shares compounds with STAT3 inh-1; AID 1265; actives 45% (n = 1,200); U3A cells, IL-6 STAT3 luciferase reporter, luminescence; cell line lacks STAT1;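 active = inhibition above the hit cutoff computed for the primary STAT3 screen, cut at about 44% in these data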
NFkB inh STAT3ct = NF-kappaB inhibition in STAT3 inhibitor counter-screen; shares compounds with STAT3 inh-1; inhibition, % at 5.7 µM; actives 36% (n = 1,200); HEK293T NF-kB luciferase reporter, TNF-alpha induced;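 active = inhibition above the mean of solvent-only control wells plus 3 SD, cutoff set per campaign, cut at about 13% in these data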
STAT1 inh 2 = inhibits STAT1, counter-screen to STAT3 inhibitors. inhibition, % at 5.7 µM. actives 27% (n = 1,200). shares compounds with STAT3 inh-1. AID 1317. NIH 3T3 STAT1-luciferase reporter, IFN-gamma induced, luminescence;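 active = inhibition above the mean plus 3 SD of solvent-only control wells, limit set per screening run, cut at about 16% in these data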
Of the large screens only hits and unclear results are named; the others gave an inactive call (follow-up assays come after a bar, where shown).

c1ccc(CC2CCN(c3ncnc4sccc34)CC2)cc1	STAT3 inh-1 83 | STAT3 inh-2 79 | NFkB inh STAT3ct inactive | STAT1 inh 2 inactive
Cc1ccc(S(=O)(=O)N2CCN(C(=O)N(C)C)CC2)cc1	none
COc1ccc(NC(=O)C(C)N2c3cccc4cccc(c34)S2(=O)=O)cc1OC (stereo not given)	STAT3 inh-1 46 | STAT3 inh-2 inactive | NFkB inh STAT3ct inactive | STAT1 inh 2 22
O=C(COC(=O)c1c(Cl)ccc(Cl)c1Cl)NC1CCS(=O)(=O)C1 (stereo not given)	none
COc1ccc(-c2nc(-c3ccc(Br)o3)no2)cc1	STAT3 inh-1 49 | STAT3 inh-2 inactive | NFkB inh STAT3ct inactive | STAT1 inh 2 inactive
CCOC(=O)c1oc2ccc(S(=O)(=O)n3nc(-c4ccccc4)cc3N)cc2c1C	STAT3 inh-1 54 | STAT3 inh-2 inactive | NFkB inh STAT3ct 13 | STAT1 inh 2 inactive
Cc1cc(F)ccc1S(=O)(=O)N1CCCOC1CNC(=O)C(=O)NCc1ccco1 (stereo not given)	none
CCOC(=O)C1=C(Cc2ccc(C)cc2)C(=O)c2ccccc2C1=O	STAT3 inh-1 60 | STAT3 inh-2 60 | NFkB inh STAT3ct inactive | STAT1 inh 2 inactive
CCCC(=O)Nc1cccc(-c2nc3ccccc3o2)c1	none
COc1ccccc1C(=O)Nc1cccc(SC)c1	none
O=C(Nc1ccc(Oc2cccnc2)cc1)c1ccc([N+](=O)[O-])cc1	STAT3 inh-1 69 | STAT3 inh-2 65 | NFkB inh STAT3ct 23 | STAT1 inh 2 inactive
O=C(Nc1ccc(Oc2cccnc2)cc1)c1cccc([N+](=O)[O-])c1	none
Cc1cc(Cl)c(S(=O)(=O)N2CCN(c3ccc(F)cc3)CC2)cc1OCC(N)=O	STAT3 inh-1 45 | STAT3 inh-2 inactive | NFkB inh STAT3ct inactive | STAT1 inh 2 inactive
NC1=NC(=O)/C(=C/c2ccccc2OS(=O)(=O)c2ccc3ccccc3c2)S1	none
CCN1C=C(C(=O)OC)C(c2cccc(OC)c2OC)C(C(=O)OC)=C1	none
O=NN(CCc1ccncc1)c1ccc(OCc2ccccc2)cc1	STAT3 inh-1 63 | STAT3 inh-2 57 | NFkB inh STAT3ct 19 | STAT1 inh 2 inactive
O=C(/C=C/c1ccc([N+](=O)[O-])cc1)Nc1ncc([N+](=O)[O-])s1	STAT3 inh-1 50, FLuc inh counter 61, STAT1 activator 147 | STAT3 inh-2 inactive | NFkB inh STAT3ct inactive | STAT1 inh 2 inactive
Cn1cc(C(=O)c2ccc(Cl)cc2)cc1-c1nc2ccccc2n1C	STAT3 inh-1 46 | STAT3 inh-2 inactive | NFkB inh STAT3ct inactive | STAT1 inh 2 inactive
COC(=O)c1nn(-c2ccc3c(c2)CCN3C(C)=O)cc1O	STAT3 inh-1 100, FLuc inh counter 94 | STAT3 inh-2 84 | NFkB inh STAT3ct inactive | STAT1 inh 2 inactive
Cc1ccc(OC(=O)c2ccc3nc(C)sc3c2)cc1	STAT3 inh-1 57 | STAT3 inh-2 inactive | NFkB inh STAT3ct inactive | STAT1 inh 2 inactive
Cc1ccc(/C=C/c2nc3ccccc3[nH]2)o1	STAT3 inh-1 54, FLuc inh counter 86 | STAT3 inh-2 inactive | NFkB inh STAT3ct inactive | STAT1 inh 2 inactive
O=C(COc1ccccc1)Nc1ccc(NC(=O)c2ccco2)cc1	none
CN1CCN(c2ccc(NC(=O)Cc3ccccc3)cc2)CC1	none
Cc1onc(-c2c(F)cccc2Cl)c1C(=O)OCC(=O)NC1CC1	none
CCOC(=O)C1CCN(C(=O)COc2ccc(N(C)S(=O)(=O)c3ccc(C)cc3)cc2)CC1	none
Cc1cc(Cl)c(S(=O)(=O)N2CCN(c3ccc(F)cc3)CC2)cc1OCC(=O)NC1CCCCC1	STAT3 inh-1 88 | STAT3 inh-2 85 | NFkB inh STAT3ct 35 | STAT1 inh 2 inactive
Cc1ccc2[nH]c3c(NCc4ccco4)ncnc3c2c1	STAT3 inh-1 60 | STAT3 inh-2 45 | NFkB inh STAT3ct inactive | STAT1 inh 2 inactive
Oc1ccc(-c2n[nH]c(=S)n2-c2ccc3c(c2)OCCO3)c(O)c1	STAT3 inh-1 48 | STAT3 inh-2 44 | NFkB inh STAT3ct inactive | STAT1 inh 2 inactive
Cc1ccc2nc(-c3ccc(S(=O)(=O)N4CCOCC4)cc3)cn2c1	none
Cn1c(=O)[nH]c(=O)c2c1nc(NCc1ccco1)n2Cc1ccccc1Cl	none
CCCOc1ccc(/C=C/C(=O)Nc2ccc([N+](=O)[O-])cc2)cc1	STAT3 inh-1 72 | STAT3 inh-2 inactive | NFkB inh STAT3ct 15 | STAT1 inh 2 inactive
COc1ccc(OC)c(/C=C/C(=O)c2ccc(Cl)cc2)c1	none
COc1ccc(Br)cc1/C(C)=N/NC1=NCCN1	STAT3 inh-1 54 | STAT3 inh-2 47 | NFkB inh STAT3ct inactive | STAT1 inh 2 inactive
O=C(O)CSc1cc(C(=O)c2ccccc2O)cn2c(=O)c3c(-c4ccccc4)csc3nc12	none
Cc1ccc(NC(=O)C(=O)Nc2ccc(C)cn2)nc1	none
CCCCCCCCn1c2c(c(=N)c3ccccc31)CCC2	STAT3 inh-1 85 | STAT3 inh-2 88 | NFkB inh STAT3ct 30 | STAT1 inh 2 31
CC(C)c1cc(NC(=O)CCl)on1	STAT3 inh-1 53 | STAT3 inh-2 inactive | NFkB inh STAT3ct inactive | STAT1 inh 2 inactive
Cc1cc(C(=O)Cn2nnc3ccccc3c2=O)c(C)n1Cc1cccs1	STAT3 inh-1 46, FLuc inh counter 80 | STAT3 inh-2 inactive | NFkB inh STAT3ct inactive | STAT1 inh 2 inactive
NC(=O)c1c(-c2ccc(Cl)cc2Cl)csc1NC(=O)Cc1ccccc1	STAT3 inh-1 44 | STAT3 inh-2 72 | NFkB inh STAT3ct 23 | STAT1 inh 2 inactive
Fc1ccc(/C=N/NC(=S)Nc2cccnc2)cc1F	none
O=C(Nc1ccc2c3c(cccc13)CC2)c1ccco1	none
CCCCOc1ccc(-c2nnc(N)s2)cc1	none
COc1ccc(OCC(=O)N/N=C(\C)c2ccc(OC)cc2)cc1	none
O=C(O)CNc1nc(-c2ccccc2)c2cc([N+](=O)[O-])ccc2n1	none
O=C(Cn1c(=O)n(-c2ccccc2)c(=O)c2sccc21)NCc1ccccc1	none
CCOc1ccc(Br)cc1S(=O)(=O)Nc1cccc(S(=O)(=O)N(C)c2ccccc2)c1	none
